The entries come from a sample that favours hits as a whole.
XBP1 UPR activ = activators of adaptive arm of unfolded protein response (XBP1). AID 463104. activation, % at 20 µM. 0.33% of 330,000 active. CHO-XBP1 luciferase reporter, IRE1-XBP1 UPR activation, luminescence; percent of tunicamycin response, DMSO as zero;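 active = versus positive control, 20 µM dose yields 30% or more activation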;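 note: 100% = tunicamycin at 10 µg/mL and 0% = DMSO only wells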
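Signal: luciferase luminescence; Assay system: CHO-XBP1 luciferase reporter cells; Amount: one thousand reporter cells per well; Dosing: 20 µM single concentration, DMSO 1%; Benchmarks: high control tunicamycin 10 µg/mL final, low control DMSO vehicle only; Schedule: 6 h compound exposure at 37 °C, 5% CO2; Evaluation: percent activation relative to tunicamycin reference.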
UPR CHOP act = activators of apoptotic arm of unfolded protein response (CHOP); 0.34% of 330,000 active; activation, % at 10 µM; CHO-CHOP luciferase reporter, UPR activation, luminescence; percent of tunicamycin response over DMSO baseline;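 active = at 10 µM dose, activation of 40% or more, normalized to positive control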;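 note: 100% = tunicamycin at 10 µg/mL and 0% = DMSO alone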
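System: CHO-CHOP luciferase reporter cell line | Buffer or medium: F12 medium containing 10% fetal bovine serum | Doses: One dose, 10 µM in 0.5% DMSO | Times: 6 h compound exposure at 37 °C after overnight seeding | Signal: Luciferase luminescence | Read-out: % activation vs tunicamycin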
Bfl-1 A1 inh = inhibitors of the anti-apoptotic protein A1, read as caspase activation. MEF A1-2A-BIM cells, Caspase-Glo 3/7 luminescence, 3 h; percent of clofoctol response, vehicle zero. caspase activation, % (no concentration beside the values). 0.066% of 330,000 active;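 active = over half of replicate activation scores above 10%, or exactly half above 10 with the replicate mean above 10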
CHOP inh = CHOP inhibition in unfolded protein response; CHO-K1 CHOP-promoter luciferase, tunicamycin-induced, 15-18 h; inhibition, % at 10 µM; 3.8% of 220,000 active;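 active = compounds that reduced the stress-induced luciferase reporter signal by more than about 70% of percent inhibition, limit read from the data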;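 note: 0% = tunicamycin plus vehicle and 100% = wells without tunicamycin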
Starred values were filed as active, the others as inactive; . = not tested or not shown.

SMILES | XBP1 UPR activ | UPR CHOP act | Bfl-1 A1 inh | CHOP inh
O=C(NC(c1ccc(Cl)cc1)c1c(O)ccc2ccccc12)c1ccccc1 (stereo not drawn) | . | . | 1 | 85*
Cc1ccccc1N=C1NC(=O)/C(=C/c2cccn2C)S1 | 1 | 1 | 0 | 39
Cc1ccccc1C(=O)Oc1ccc(Sc2ccc(O)cc2)cc1 | 2 | 4 | -1 | 96*
CN(C)CCCN1CC(C(=O)O)CC1=O (stereo not drawn) | -1 | -1 | 1 | 76*
O=C1c2[nH]nc(-c3ccccc3O)c2C(c2ccc(F)cc2)N1Cc1ccco1 (stereo not drawn) | 4 | 1 | 0 | 82*
Cc1ccc(CN=c2c([N+](=O)[O-])nn(-c3cccc(Cl)c3)n2O)cc1 | -1 | -1 | 0 | 84*
Cc1cccc(N2C(=NC(=O)c3ccccc3)SC3CS(=O)(=O)CC32)c1 (stereo not drawn) | -4 | -1 | 0 | .
C/C(=N\NC(=O)c1ccc([N+](=O)[O-])cc1Cl)c1ccccc1 | 6 | 4 | -1 | 83*
O=C(OCc1nnc(-c2ccccc2)o1)c1ccc2c(c1)OCCO2 | 0 | 1 | -1 | 76*
CC1=C(C)/C(=N/OC(=O)c2cccc([N+](=O)[O-])c2)C=CC1=O | -4 | 16 | -1 | 92*
CN=c1scc(-c2ccccc2F)n1/N=C/c1ccc[nH]1 | -10 | -9 | -8 | 98*
COC(=O)Nc1ccc(S(=O)(=O)Nc2ccc(O)cc2)cc1 | -4 | -1 | 0 | 78*
COc1ccc(/C=C2/SC(=S)N(CCC(=O)O)C2=O)cc1 | -3 | -7 | -4 | 84*
CCOc1ccc(OCc2cccc(C(=O)N3CCOCC3)c2)cc1 | -10 | -10 | -2 | 86*
Cc1c(Cl)sn(-c2ccc(Cl)cc2)c1=O | -10 | -1 | . | 95*
O=C(Nc1ccc(Cc2ccncc2)cc1)c1cccc([N+](=O)[O-])c1 | 1 | 1 | 0 | -21
COC(=O)c1c(C)[nH]c(O)c1C=Nc1ccc(C(C)C)cc1 | 2 | 8 | 0 | 26
CC(=O)Nc1ccc(SCC(=O)Nc2ccccc2N2CCOCC2)cc1 | -1 | -1 | 0 | .
O=C(CCS(=O)(=O)c1cccc2nonc12)N1CC(=O)N(CCc2ccccc2)C(=O)C1 | 0 | 2 | 0 | 73*
CCOc1ccc(OCCSc2nc3ccccc3o2)cc1 | -5 | -1 | 0 | 77*
CCCn1cnc2c(c1=O)c1nc3ccccc3nc1n2CCC1=CCCCC1 | . | . | . | 84*
CCc1ccc(NC(=S)N2CCN(c3cccc(OC)c3)CC2)cc1 | -2 | 0 | 1 | 72*
CCOC(=O)c1oc2cc(C)cc(C)c2c1C | 3 | 1 | 0 | 28
CCOC(=O)c1cc(CC)sc1NC(=O)c1cc(OC)c(OC)c(OC)c1 | 2 | -1 | 0 | 90*
CCc1nnc(NC(=O)Cn2nc(-c3ccccc3OC)ccc2=O)s1 | -1 | -1 | 0 | 70*
SMILES | XBP1 UPR activ | UPR CHOP act | Bfl-1 A1 inh | CHOP inh
Cc1cc(SCC(=O)N/N=C/c2ccc(O)cc2O)c(C)cc1Br | -2 | -2 | 0 | 88*
COC(=O)C1=C(CSc2nc3ccccc3o2)NC(=O)NC1c1cc(C)ccc1C (stereo not drawn) | -4 | -1 | 2 | 80*
COc1ccc(N2CCN(C(c3cccc(OC)c3OC)c3nnnn3C3CCCC3)CC2)cc1 (stereo not drawn) | 2 | 1 | -1 | 74*
O=C(CC1SC(=Nc2ccc(OC(F)F)cc2)N(CCN2CCOCC2)C1=O)Nc1ccc(F)cc1F (stereo not drawn) | -2 | -2 | -1 | 27
COc1ccc(NC(=S)Nc2cc(-c3ccccc3)[nH]n2)cc1Cl | 1 | 0 | 1 | 78*
CCn1cc(C(=O)O)c(=O)c2cc3c(cc21)OCO3 | -5 | 1 | -1 | -7
CC(=O)Nc1sc(N/N=C\c2ccc(O)cc2)nc1-c1cccs1 | -3 | 4 | -1 | -26
O=C(CN1CCN(CC(=O)Nc2cccc(F)c2)CC1)NCC1(N2CCOCC2)CCCCC1 | 0 | 0 | . | .
Cc1cc(C)c(OCC(=O)Nc2ccccc2N2CCOCC2)c(C)c1 | 2 | 0 | 1 | 79*
COc1ccc(CCn2c(C)cc(C(=O)CSc3nnnn3-c3ccccc3)c2C)cc1 | -1 | 0 | 0 | 5
CCc1ccc(-c2nc(CS(=O)CC(=O)NCCCN3CCOCC3)c(C)o2)cc1 (stereo not drawn) | 2 | 1 | -1 | .
O=C(O/N=C1\C(=O)N(c2ccccc2)c2ccccc21)C1CC1 | 0 | 0 | 0 | 73*
CC(=O)Nc1ccc(OCC(=O)NCc2ccccc2)cc1 | 4 | -2 | 0 | 2
O=C(NCc1ccccc1Cl)C1CCCN1C(=O)NCc1ccccc1 (stereo not drawn) | -4 | 1 | 1 | .
O=C(O)CSc1cc(C(=O)c2ccccc2O)cn2c(=O)c3c4c(sc3nc12)CCCC4 | . | . | . | 89*
CCS/C(N)=N/N=C/c1cc(C)ccc1O | 0 | 8 | -6 | -7
Cc1ccc(N(CC(=O)Nc2cc(Cl)ccc2Oc2ccccc2)S(C)(=O)=O)cc1C | -6 | 1 | 1 | 89*
COc1cccc(/C(O)=C/c2nc3ccc(C(=O)NCCc4ccc(Cl)cc4)cc3[nH]c2=O)c1 | . | . | . | 83*
CCOC(=O)c1c(C)nc2c(c1-c1ccc(OC)c(OC)c1)C(=O)c1ccccc1-2 | 4 | 0 | 0 | 85*
CCCN(CCC)c1nc2ccccc2nc1C(C#N)C(=O)OC(C)COC (stereo not drawn) | 2 | -10 | 1 | 87*
CCOc1ccccc1CN1CCN(Cc2cc(=O)c3ccccc3[nH]2)CC1CCO (stereo not drawn) | -1 | -1 | 1 | .
COC(=O)c1ccc(OCC(O)CN(CC(C)C)CC(C)C)cc1 (stereo not drawn) | -3 | -2 | 1 | 87*
COc1ccc(-c2nc(-c3ccccc3)c(-c3cc([N+](=O)[O-])ccc3C)[nH]2)cc1O | -7 | 15 | 0 | 74*
COc1cccc(/C=N/n2c(N)c(S(=O)(=O)c3cccs3)c3nc4ccccc4nc32)c1 | -1 | -3 | 0 | -42
Cc1cc(-c2csc(N)n2)c(C)n1CCC(C)C | 2 | -4 | 0 | 79*
SMILES | XBP1 UPR activ | UPR CHOP act | Bfl-1 A1 inh | CHOP inh
CC(=O)N1CCN(S(=O)(=O)c2cccc(C(=O)NNC(=O)COc3c(C)cccc3C)c2)CC1 | -1 | -2 | 1 | .
CCOC(=O)CN1C(=O)SC(CC(=O)Nc2nccs2)C1=O (stereo not drawn) | 0 | 0 | 1 | 4
CCN(CC)CCNc1cc(C)c(C#N)c2nc3ccccc3n12 | -2 | -2 | 0 | .
COc1ccc2cc3c(N)nn(C(=O)Cc4ccccc4OC)c3nc2c1 | 2 | -1 | 0 | 81*
Cc1ccc(C(=O)CN2C(=O)c3ccccc3S2(=O)=O)cc1 | -9 | -9 | -3 | 87*
COc1ccc2cc3c(N)nn(C(=O)c4cccc([N+](=O)[O-])c4)c3nc2c1 | 0 | -1 | -1 | 77*
COc1cc(/C=C/C(=O)OCC(=O)NCc2ccc3c(c2)OCO3)cc(OC)c1OC | -2 | 4 | -1 | .

Source: PubChem (several laboratories)
